We go through 1 compound from ChEMBL document CHEMBL1154181 (J Med Chem, 2009).

For experiment [1], the system named is Mus musculus. The experiment can be described thus: Antinociceptive activity against radiant heat-induced nociception in po dosed CD1 mouse assessed as increase in tail withdrawal latency measured after 15 to 120 mins postdose by tail flick test in presence of 2 mg/kg, ip nicotinic receptor antagonist mecamylamine hydrochloride administered 30 mins before compound infusion. The class given is functional. The method in brief: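 Antagonist given ip 30 min before oral dosing (naloxone 1, mecamylamine 2, yohimbine 2, CGP 35348 50 mg/kg). Tail flick with radiant heat at the tail tip, cut-off 15 s; latencies at 15–120 min converted to %MPE. Peak-time quantal response (≥50% MPE); ED50 from at least four groups of six male CD-1 mice.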
Background: In hot-plate and tail-flick tests a longer latency is read as antinociception.

Experiment [2] has as its target T1, Alpha-1B adrenergic receptor (Rattus norvegicus, UniProt P15823).
T1 sequence (P15823 whole entry): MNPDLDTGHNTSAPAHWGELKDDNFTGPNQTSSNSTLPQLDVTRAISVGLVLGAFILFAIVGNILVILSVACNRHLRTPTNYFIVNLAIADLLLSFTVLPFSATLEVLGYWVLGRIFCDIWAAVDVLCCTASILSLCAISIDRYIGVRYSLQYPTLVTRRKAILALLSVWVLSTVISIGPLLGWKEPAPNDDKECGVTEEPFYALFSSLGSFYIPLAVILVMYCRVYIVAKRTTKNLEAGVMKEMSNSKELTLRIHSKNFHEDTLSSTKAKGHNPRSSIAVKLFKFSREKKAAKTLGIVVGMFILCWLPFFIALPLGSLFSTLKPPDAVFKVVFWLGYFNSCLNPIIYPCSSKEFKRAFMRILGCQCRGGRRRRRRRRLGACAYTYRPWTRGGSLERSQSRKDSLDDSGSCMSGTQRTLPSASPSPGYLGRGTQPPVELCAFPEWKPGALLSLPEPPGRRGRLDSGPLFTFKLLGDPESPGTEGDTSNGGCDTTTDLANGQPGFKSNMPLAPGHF
As to the kind of experiment: Displacement of [3H]prazosin from adrenergic Alpha-1B receptor in Wistar rat liver membrane after 60 mins. It is filed as cell membranes. Background: Loss of bound radioactivity is the signal in a displacement assay; it reports binding, not function.

For experiment [3], the target named is T2, Alpha-2C adrenergic receptor (Homo sapiens) (UniProt P18825).
T2 sequence (whole entry): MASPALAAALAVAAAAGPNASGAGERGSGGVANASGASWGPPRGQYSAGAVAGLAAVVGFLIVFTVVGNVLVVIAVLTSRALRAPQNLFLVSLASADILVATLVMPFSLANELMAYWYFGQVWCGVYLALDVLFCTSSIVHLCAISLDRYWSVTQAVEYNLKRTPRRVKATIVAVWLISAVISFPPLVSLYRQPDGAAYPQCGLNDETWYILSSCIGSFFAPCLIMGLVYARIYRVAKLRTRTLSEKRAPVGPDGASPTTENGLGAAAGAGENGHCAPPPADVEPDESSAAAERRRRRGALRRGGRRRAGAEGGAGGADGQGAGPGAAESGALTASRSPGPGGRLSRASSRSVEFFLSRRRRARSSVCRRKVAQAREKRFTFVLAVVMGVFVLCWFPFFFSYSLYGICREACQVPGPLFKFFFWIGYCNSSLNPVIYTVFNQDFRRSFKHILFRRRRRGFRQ
The experiment can be described thus: Inhibition of radioligand binding to human adrenergic Alpha-2C receptor at 10 uM after 60 mins.

Experiment [4] relates to Mus musculus. The experiment can be described thus: Antinociceptive activity against thermal nociception in po dosed CD1 mouse assessed as increase in latency period to elicit jumping or hind paw licking measured after 15 to 90 mins postdose by hot plate method in presence of 2 mg/kg, ip nicotinic receptor antagonist mecamylamine hydrochloride administered 30 mins before compound infusion. The class given is functional. In outline:
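Antagonist given ip 30 min before oral dosing (naloxone 1, mecamylamine 2, yohimbine 2, CGP 35348 50 mg/kg). Hot plate at 48.5 ± 0.1 °C inside a cylinder, cut-off 60 s; latencies at 15–90 min as %MPE. Peak-time quantal response (≥50% MPE); ED50 from at least four groups of six male CD-1 mice.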

In experiment [5] the test system is Mus musculus. As to the kind of experiment: Antinociceptive activity in sc dosed mouse assessed as reduction in number of noxious stimulus-induced writhes. The class given is functional.

For `C=Cc1c(C)nn(CCCN2CCN(c3ccc(C)cc3)CC2)c(=O)c1N`, the ED50 in experiment [1] is 2.3 mg/kg; in experiment [4], 0.7 mg/kg; in experiment [5], 2.5 mg/kg. This compound yielded an IC50 in experiment [2] of 102 nM. The same compound came in with an Emax in experiment [3] of 71%.

As a reminder, the ED50 is the midpoint of the dose-response relation. Broadly, the IC50 is the concentration that gives 50% inhibition. Low values mean greater potency, high ones weaker potency. For orientation: Emax means the greatest response seen or fitted, relative to the assay's reference.
